# Measurements as given in ChEMBL document CHEMBL1157134, “Liposomal formulation of retinoids designed for enzyme triggered release” (J Med Chem, 2010).
# Key:
# HT-29 [1] = test: Cytotoxicity against human HT-29 cells after 48 hrs by MTT assay in presence of Agkistrodon piscivorus piscivorus venom sPLA2; format: functional, cell-based; details: HT-29, 48 h
# Outline: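 HT-29 cells (McCoy's 5A, 10% fetal calf serum) plated at 1 × 10⁴ cells/well 24 h before dosing. Liposomal prodrugs diluted in PBS, lipid concentration set by phosphorus analysis; snake venom sPLA₂ added to a final 5 nM. Cells exposed for 24 h, washed, then kept in complete medium another 48 h. Viability read by MTT, mean ± SD, n ≥ 3.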
# COLO 205 = test: Cytotoxicity against human COLO205 cells after 48 hrs by MTT assay; format: functional, cell-based; details: COLO 205, 48 h
# Outline: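 Colo205 cells grown in RPMI 1640 with 10% fetal calf serum and 1% Pen-Strep at 5% CO₂, seeded at 2 × 10⁴ cells/well 24 h before treatment. Dosing used conditioned medium carrying about 100 ng/mL sPLA₂ IIA. Exposure was 24 h, then a wash and 48 h in complete medium before MTT. Reported as mean ± SD, n = 3 or more.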
# HT-29 [2] = test: Cytotoxicity against human HT-29 cells after 48 hrs by MTT assay; format: functional, cell-based; details: HT-29, 48 h
# Outline: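 HT-29 cells grown in McCoy's 5A with 10% fetal calf serum and 1% Pen-Strep, seeded at 1 × 10⁴ cells/well 24 h before dosing. Tested with or without snake (Agkistrodon piscivorus piscivorus) venom sPLA₂ at 5 nM final. Exposure was 24 h, then a wash and 48 h in complete medium before MTT viability. Mean ± SD, n = 3 or more.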
# [3] = Stability assessed as compound degradation after 48 hrs by MALDI-TOF MS analysis in presence of Agkistrodon piscivorus piscivorus venom sPLA2; format: ADME
# Outline: (§1)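 Incubated with purified snake venom sPLA₂ at 37 °C, stirred and shielded from light, for 48 h. Extracts mixed with DHB matrix (DPPG included) and analysed by MALDI-TOF MS for remaining prodrug.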
# [4] = Cytotoxicity against human MT3 cells after 48 hrs by MTT assay; format: functional, cell-based; details: MT-3, 48 h
# Outline: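 MT-3 breast cancer cells grown in RPMI 1640 with 10% fetal calf serum and 1% Pen-Strep at 5% CO₂, plated at 1 × 10⁴ cells/well 24 h ahead. Retinoids were given in DMSO/water, final DMSO ≤0.5%. Exposure was 24 h, then a wash and 48 h in complete medium before MTT. Mean ± SD, n = 3.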
# [5] = Stability assessed as compound degradation after 48 hrs by MALDI-TOF MS analysis in presence of Naja mossambica mossambica venom sPLA2; format: ADME; outline: as §1
# [6] = Inhibition of sPLA2 from Naja mossambica mossambica by fluorescence technique
IC50 [6],Ki [6],Structure (SMILES),IC50 (HT-29 [1]),IC50 (COLO 205),IC50 (HT-29 [2]),Stability [3],IC50 [4],Stability [5]
–,–,CCCCCCCCCCCCCCCCCC(=O)OC[C@H](COP(=O)(O)OC[C@H](O)CO)OC(=O)CCCCCCCCCCCCCCCCC,25 µM,54 µM,> 200 µM,–,–,–
–,–,CCCCCCCCCCCCCCCCCCOC[C@H](COP(=O)([O-])OC[C@@H](O)CO)OC(=O)CCCCCOC(=O)/C=C(C)/C=C/C=C(C)/C=C/C1=C(C)CCCC1(C)C.[Na+],7 µM,16 µM,> 200 µM,Unstable,–,–
–,–,CCCCCCCCc1ccc(-c2ccc(C(=O)O)cc2)cc1,–,> 200 µM,> 200 µM,–,51 µM,–
–,–,CCCCCCCCCCCCCCCCCCOC[C@H](COP(=O)([O-])OC[C@@H](O)CO)OC(=O)CCCCCOC(=O)c1ccc(-c2ccc(CCCCCCCC)cc2)cc1.[Na+],3 µM,7 µM,> 200 µM,Unstable,–,Unstable
–,–,CCCCCCCCCCCCCCCCCCOC[C@H](COP(=O)(O)OC[C@H](O)CO)OC(=O)CCCCCCCCCCCCCCCCC,9 µM,33 µM,> 200 µM,–,–,–
–,–,CCCCCCCCCCCCCCCCCC(=O)O [STEARIC ACID],–,> 200 µM,> 200 µM,–,–,–
–,–,CCCCCCCCCCCCCCCCCC(=O)OC[C@H](COP(=O)([O-])OC[C@@H](O)CO)OC(=O)CCCCCOC(=O)c1ccc(-c2ccc(CCCCCCCC)cc2)cc1.[Na+],8 µM,19 µM,> 200 µM,Unstable,–,Unstable
–,–,CCCCCCCCCCCCCCCCCC(=O)OC[C@H](COP(=O)([O-])OC[C@@H](O)CO)OC(=O)CCCCCOC(=O)/C=C(C)/C=C/C=C(C)/C=C/C1=C(C)CCCC1(C)C.[Na+],6 µM,12 µM,> 200 µM,Unstable,–,Unstable
–,–,CCCCCCCCCCCCCCCCCC(=O)OC[C@@H](O)COP(=O)(O)OCC(O)CO (some centres not stated),–,22 µM,7 µM,–,–,–
15 µM,11 µM,CC1=C(/C=C/C(C)=C/C=C/C(C)=C/C(=O)O)C(C)(C)CCC1 [TRETINOIN],–,37 µM,4.3 µM,–,30 µM,–
–,–,CCCCCCCCc1ccc(-c2ccc(C(=O)OCCCCCC(=O)O)cc2)cc1,–,127 µM,> 200 µM,–,14 µM,–
8 µM,6 µM,CC1=C(/C=C/C(C)=C/C=C/C(C)=C/C(=O)OCCCCCC(=O)O)C(C)(C)CCC1,–,17 µM,3.6 µM,–,17 µM,–
–,–,CCCCCCCCCCCCCCCCCCOC[C@@H](O)COP(=O)(O)OC[C@@H](O)CO,–,25 µM,11 µM,–,–,–
